From ChEMBL document CHEMBL4033712, “Synthesis and biological evaluation of new C-12(α/β)-(N-) sulfamoyl-phenylamino-14-deoxy-andrographolide derivatives as potent anti-cancer agents” (Bioorg Med Chem Lett, 2017)

Tests used:
Format in all cases: functional
HL-60(TB) = assay: Growth inhibition of human HL-60(TB) cells incubated for 48 hrs by sulforhodamine B assay; conditions: HL-60, 48 h
Procedure, shortened: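 NCI-60 five-dose screen at 0.01, 0.1, 1, 10 and 100 µM for 48 h, sulforhodamine B read-out. GI50 taken from log concentration versus % growth inhibition curves as the concentration giving 50% decrease in net cell growth.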

K562 = assay: Growth inhibition of human K562 cells incubated for 48 hrs by sulforhodamine B assay; conditions: K562, 48 h
Procedure, shortened: (§1)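 NCI-60 five-dose screen at 0.01, 0.1, 1, 10 and 100 µM, 48 h incubation, sulforhodamine B end point. GI50 (50% decrease in net growth), TGI (total growth inhibition) and LC50 (net 50% loss of initial cells) taken from log concentration versus % growth inhibition curves.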

A549 = assay: Growth inhibition of human A549/ATCC cells incubated for 48 hrs by sulforhodamine B assay; conditions: A549, 48 h; procedure, shortened: as §1
EKVX = assay: Growth inhibition of human EKVX cells incubated for 48 hrs by sulforhodamine B assay; procedure, shortened: as §1
HOP-92 = assay: Growth inhibition of human HOP92 cells incubated for 48 hrs by sulforhodamine B assay; conditions: HOP-92, 48 h; procedure, shortened: as §1
NCI-H322M = assay: Growth inhibition of human NCI-H322M cells incubated for 48 hrs by sulforhodamine B assay; procedure, shortened: as §1
NCI-H522 = assay: Growth inhibition of human NCI-H522 cells incubated for 48 hrs by sulforhodamine B assay; conditions: NCI-H522, 48 h; procedure, shortened: as §1
COLO 205 = assay: Growth inhibition of human COLO205 cells incubated for 48 hrs by sulforhodamine B assay; conditions: COLO 205, 48 h; procedure, shortened: as §1
HCT-116 = assay: Growth inhibition of human HCT116 cells incubated for 48 hrs by sulforhodamine B assay; conditions: HCT-116, 48 h; procedure, shortened: as §1
HCT-15 = assay: Growth inhibition of human HCT15 cells incubated for 48 hrs by sulforhodamine B assay; conditions: HCT-15, 48 h; procedure, shortened: as §1
KM12 = assay: Growth inhibition of human KM12 cells incubated for 48 hrs by sulforhodamine B assay; conditions: KM12, 48 h; procedure, shortened: as §1
SF-295 = assay: Growth inhibition of human SF295 cells incubated for 48 hrs by sulforhodamine B assay; conditions: SF-295, 48 h
Procedure, shortened: (§2)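 NCI 60 human tumour cell line panel, five-dose study at 0.01, 0.1, 1, 10 and 100 µM, 48 h incubation. Sulforhodamine B protein-binding dye end point. GI50 (50% decrease in net cell growth), TGI (total growth inhibition) and LC50 (net 50% loss of initial cells) read from log concentration versus % growth inhibition curves.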

SF-539 = assay: Growth inhibition of human SF539 cells incubated for 48 hrs by sulforhodamine B assay; conditions: SF-539, 48 h; procedure, shortened: as §2
SNB-19 = assay: Growth inhibition of human SNB19 cells incubated for 48 hrs by sulforhodamine B assay; conditions: SNB-19, 48 h; procedure, shortened: as §2
M14 = assay: Growth inhibition of human M14 cells incubated for 48 hrs by sulforhodamine B assay; conditions: M14, 48 h; procedure, shortened: as §1
MDA-MB-435 = assay: Growth inhibition of human MDA-MB-435 cells incubated for 48 hrs by sulforhodamine B assay; conditions: MDA-MB-435, 48 h; procedure, shortened: as §1
SK-MEL-2 = assay: Growth inhibition of human SK-MEL-2 cells incubated for 48 hrs by sulforhodamine B assay; conditions: SK-MEL-2, 48 h; procedure, shortened: as §2
SK-MEL-28 = assay: Growth inhibition of human SK-MEL-28 cells incubated for 48 hrs by sulforhodamine B assay; conditions: SK-MEL-28, 48 h; procedure, shortened: as §2
SK-MEL-5 = assay: Growth inhibition of human SK-MEL-5 cells incubated for 48 hrs by sulforhodamine B assay; conditions: SK-MEL-5, 48 h; procedure, shortened: as §2
OVCAR-3 = assay: Growth inhibition of human OVCAR3 cells incubated for 48 hrs by sulforhodamine B assay; conditions: OVCAR-3, 48 h; procedure, shortened: as §1
OVCAR-8 = assay: Growth inhibition of human OVCAR8 cells incubated for 48 hrs by sulforhodamine B assay; conditions: OVCAR-8, 48 h; procedure, shortened: as §1
786-0 = assay: Growth inhibition of human 786-0 cells incubated for 48 hrs by sulforhodamine B assay; conditions: 786-0, 48 h; procedure, shortened: as §1
RXF 393 = assay: Growth inhibition of human RXF393 cells incubated for 48 hrs by sulforhodamine B assay; conditions: RXF 393, 48 h; procedure, shortened: as §2
TK-10 = assay: Growth inhibition of human TK10 cells incubated for 48 hrs by sulforhodamine B assay; conditions: TK-10, 48 h; procedure, shortened: as §2
MCF7 = assay: Growth inhibition of human MCF7 cells incubated for 48 hrs by sulforhodamine B assay; conditions: MCF7, 48 h; procedure, shortened: as §1
Hs-578T = assay: Growth inhibition of human Hs 578T cells incubated for 48 hrs by sulforhodamine B assay; procedure, shortened: as §1
BT-549 = assay: Growth inhibition of human BT549 cells incubated for 48 hrs by sulforhodamine B assay; conditions: BT-549, 48 h; procedure, shortened: as §1
T47D = assay: Growth inhibition of human T47D cells incubated for 48 hrs by sulforhodamine B assay; procedure, shortened: as §2
[1] = read-out: LC50 (the source's name)

C=C1CC[C@@H]2[C@](C)(COC(C)=O)[C@H](OC(C)=O)CC[C@@]2(C)[C@H]1CC(Nc1ccc(S(=O)(=O)Nc2cc(C)on2)cc1)C1=CCOC1=O (stereo partly drawn)
GI50 (HL-60(TB)): 1.39 µM | TGI (HL-60(TB)): 3.69 µM | CC50 (HL-60(TB); [1]): 9.82 µM | GI50 (K562): 1.57 µM | TGI (K562): 8.42 µM | CC50 (K562; [1]): > 100 µM | GI50 (A549): 4.75 µM | TGI (A549): 15.4 µM | CC50 (A549; [1]): 42.2 µM | GI50 (EKVX): 11 µM | TGI (EKVX): 25.9 µM | CC50 (EKVX; [1]): 60.8 µM | GI50 (HOP-92): 3.07 µM | TGI (HOP-92): 8 µM | CC50 (HOP-92; [1]): 28 µM | GI50 (NCI-H322M): 4.68 µM | TGI (NCI-H322M): 16.1 µM | CC50 (NCI-H322M; [1]): 44.6 µM | GI50 (NCI-H522): 1.04 µM | TGI (NCI-H522): 2.42 µM | CC50 (NCI-H522; [1]): 5.61 µM | GI50 (COLO 205): 1.97 µM | TGI (COLO 205): 4.34 µM | CC50 (COLO 205; [1]): 9.55 µM | GI50 (HCT-116): 1.12 µM | TGI (HCT-116): 2.39 µM | CC50 (HCT-116; [1]): 5.1 µM | GI50 (HCT-15): 1.5 µM | TGI (HCT-15): 3.83 µM | CC50 (HCT-15; [1]): 9.74 µM | GI50 (KM12): 1.83 µM | TGI (KM12): 3.69 µM | CC50 (KM12; [1]): 7.42 µM | GI50 (SF-295): 8.13 µM | TGI (SF-295): 21 µM | CC50 (SF-295; [1]): 47.7 µM | GI50 (SF-539): 1.59 µM | TGI (SF-539): 3.06 µM | CC50 (SF-539; [1]): 5.89 µM | GI50 (SNB-19): 3.12 µM | TGI (SNB-19): 12.2 µM | CC50 (SNB-19; [1]): 46.4 µM | GI50 (M14): 1.69 µM | TGI (M14): 4.17 µM | CC50 (M14; [1]): 10.8 µM | GI50 (MDA-MB-435): 1.74 µM | TGI (MDA-MB-435): 4.37 µM | CC50 (MDA-MB-435; [1]): 12.5 µM | GI50 (SK-MEL-2): 2.04 µM | TGI (SK-MEL-2): 4.4 µM | CC50 (SK-MEL-2; [1]): 9.49 µM | GI50 (SK-MEL-28): 2.02 µM | LC50 (50% net cell kill) (SK-MEL-28): 9.2 µM | TGI (SK-MEL-28): 4.31 µM | GI50 (SK-MEL-5): 2.11 µM | TGI (SK-MEL-5): 4.65 µM | CC50 (SK-MEL-5; [1]): 11.7 µM | GI50 (OVCAR-3): 1.66 µM | TGI (OVCAR-3): 3.09 µM | CC50 (OVCAR-3; [1]): 5.75 µM | GI50 (OVCAR-8): 1.88 µM | TGI (OVCAR-8): 4.3 µM | CC50 (OVCAR-8; [1]): 9.83 µM | GI50 (786-0): 1.96 µM | LC50 (concentration giving net 50% loss of initial cells) (786-0): 6.82 µM | TGI (786-0): 3.66 µM | GI50 (RXF 393): 2.05 µM | TGI (RXF 393): 3.84 µM | CC50 (RXF 393; [1]): 7.22 µM | GI50 (TK-10): 3.04 µM | TGI (TK-10): 7.11 µM | CC50 (TK-10; [1]): 23.8 µM | GI50 (MCF7): 0.59 µM | TGI (MCF7): 2.76 µM | GI50 (Hs-578T): 3.92 µM | LC50 (Hs-578T): > 100 µM | TGI (Hs-578T): 26.7 µM | GI50 (BT-549): 1.79 µM | TGI (BT-549): 3.47 µM | CC50 (BT-549; [1]): 6.73 µM | GI50 (T47D): 2.8 µM | TGI (T47D): 7.37 µM | CC50 (T47D; [1]): > 100 µM
